Measurements from ChEMBL document CHEMBL1153591, “Exploring bis-(indolyl)methane moiety as an alternative and innovative CAP group in the design of histone deacetylase (HDAC) inhibitors” (Bioorg Med Chem Lett, 2009).
pIC50: −log10 of the molar value.

Tests used:
NCI-H460 = test: Cytotoxicity against human H460 cells after 24 hrs by sulforhodamine B assay; format: functional, cell-based; conditions: NCI-H460, 24 h
HCT-116 = test: Cytotoxicity against human HCT116 cells after 24 hrs by sulforhodamine B assay; format: functional, cell-based; conditions: HCT-116, 24 h
Histone deacetylase 1 = Histone deacetylase 1 (Homo sapiens, UniProt Q13547); test: Inhibition of human HDAC1 by fluorimetry
Method in brief: (§1)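 Each purified single HDAC isoform incubated with fluorogenic substrate, a p53 fragment (residues […], Arg-His-Lys-Lys(Ac)) carrying an ε-acetylated lysine; deacetylation releases fluorophore, read by fluorimeter. Compounds tested as 10 doses, 1:3 serial dilution starting from 50 µM solution. IC50 from dose-response inhibition curves; trichostatin A as reference compound.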

Histone deacetylase 2 = Histone deacetylase 2 (Homo sapiens, UniProt Q92769); test: Inhibition of human HDAC2 by fluorimetry; method in brief: as §1
Histone deacetylase 3 = Histone deacetylase 3 (Homo sapiens, UniProt O15379); test: Inhibition of human HDAC3 by fluorimetry; method in brief: as §1
Histone deacetylase 4 = Histone deacetylase 4 (Homo sapiens, UniProt P56524); test: Inhibition of human HDAC4 by fluorimetry; method in brief: as §1
Histone deacetylase 5 = Histone deacetylase 5 (Homo sapiens, UniProt Q9UQL6); test: Inhibition of human HDAC5 by fluorimetry; method in brief: as §1
[1] = target: T1, Protein deacetylase HDAC6 (Homo sapiens, UniProt Q9UBN7); test: Inhibition of human HDAC6 by fluorimetry; method in brief: as §1
T1 sequence (Q9UBN7 whole entry): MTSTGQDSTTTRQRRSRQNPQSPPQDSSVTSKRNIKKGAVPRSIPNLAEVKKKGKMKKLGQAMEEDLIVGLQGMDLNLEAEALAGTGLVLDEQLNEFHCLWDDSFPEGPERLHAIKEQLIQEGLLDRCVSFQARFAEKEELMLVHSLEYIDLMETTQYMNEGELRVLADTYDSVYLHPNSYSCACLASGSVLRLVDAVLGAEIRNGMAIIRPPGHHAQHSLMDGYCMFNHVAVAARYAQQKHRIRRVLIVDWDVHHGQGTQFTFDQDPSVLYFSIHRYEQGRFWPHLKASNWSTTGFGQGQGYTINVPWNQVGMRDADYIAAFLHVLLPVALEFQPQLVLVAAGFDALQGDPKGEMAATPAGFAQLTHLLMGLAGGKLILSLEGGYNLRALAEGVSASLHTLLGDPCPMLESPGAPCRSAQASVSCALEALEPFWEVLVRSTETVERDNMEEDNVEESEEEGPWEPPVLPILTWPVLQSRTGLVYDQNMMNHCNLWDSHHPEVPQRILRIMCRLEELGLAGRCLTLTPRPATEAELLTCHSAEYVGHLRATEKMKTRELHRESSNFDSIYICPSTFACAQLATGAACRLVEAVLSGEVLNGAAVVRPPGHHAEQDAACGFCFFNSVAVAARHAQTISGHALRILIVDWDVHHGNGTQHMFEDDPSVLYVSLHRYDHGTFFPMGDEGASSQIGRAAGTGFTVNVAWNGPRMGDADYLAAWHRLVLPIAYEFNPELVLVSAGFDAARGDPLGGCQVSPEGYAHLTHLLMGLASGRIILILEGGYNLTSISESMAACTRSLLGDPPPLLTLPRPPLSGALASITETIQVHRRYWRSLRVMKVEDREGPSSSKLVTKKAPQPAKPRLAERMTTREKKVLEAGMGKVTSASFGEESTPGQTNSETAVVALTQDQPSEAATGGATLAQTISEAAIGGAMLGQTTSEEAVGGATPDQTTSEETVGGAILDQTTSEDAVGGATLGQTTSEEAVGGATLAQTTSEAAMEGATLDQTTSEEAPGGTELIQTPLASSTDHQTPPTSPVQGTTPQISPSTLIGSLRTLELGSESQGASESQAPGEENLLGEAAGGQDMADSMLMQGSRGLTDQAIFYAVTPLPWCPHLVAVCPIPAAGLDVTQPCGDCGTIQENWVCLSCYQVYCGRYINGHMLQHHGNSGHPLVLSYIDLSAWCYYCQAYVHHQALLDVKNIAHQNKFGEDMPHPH

Histone deacetylase 7 = target: T2, Histone deacetylase 7 (Homo sapiens, UniProt Q8WUI4); test: Inhibition of human HDAC7 by fluorimetry
T2 sequence (Q8WUI4 whole entry): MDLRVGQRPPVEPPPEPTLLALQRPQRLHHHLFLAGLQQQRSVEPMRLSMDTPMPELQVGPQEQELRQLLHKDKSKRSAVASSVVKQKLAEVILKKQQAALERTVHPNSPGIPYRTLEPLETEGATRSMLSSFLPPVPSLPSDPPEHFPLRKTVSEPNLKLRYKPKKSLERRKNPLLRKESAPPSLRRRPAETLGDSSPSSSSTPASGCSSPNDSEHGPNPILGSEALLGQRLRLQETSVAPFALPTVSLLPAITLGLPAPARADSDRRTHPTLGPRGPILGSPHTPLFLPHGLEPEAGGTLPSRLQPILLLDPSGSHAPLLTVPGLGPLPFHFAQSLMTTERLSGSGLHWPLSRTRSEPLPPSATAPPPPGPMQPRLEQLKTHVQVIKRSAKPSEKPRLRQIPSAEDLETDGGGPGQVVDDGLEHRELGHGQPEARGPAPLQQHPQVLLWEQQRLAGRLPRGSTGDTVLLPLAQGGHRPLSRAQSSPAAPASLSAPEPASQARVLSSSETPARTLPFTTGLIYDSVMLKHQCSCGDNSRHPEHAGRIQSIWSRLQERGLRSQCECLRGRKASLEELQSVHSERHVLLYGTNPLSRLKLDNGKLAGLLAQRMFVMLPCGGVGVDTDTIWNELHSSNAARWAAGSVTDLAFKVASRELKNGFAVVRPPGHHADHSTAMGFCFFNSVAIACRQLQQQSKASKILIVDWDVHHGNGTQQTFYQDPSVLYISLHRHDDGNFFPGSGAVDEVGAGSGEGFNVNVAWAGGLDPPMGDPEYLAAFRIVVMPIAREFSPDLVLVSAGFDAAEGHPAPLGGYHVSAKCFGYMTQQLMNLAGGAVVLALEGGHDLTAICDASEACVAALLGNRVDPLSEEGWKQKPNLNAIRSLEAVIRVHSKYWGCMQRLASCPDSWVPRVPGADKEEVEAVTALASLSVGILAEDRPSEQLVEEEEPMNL

Histone deacetylase 8 = target: T3, Histone deacetylase 8 (Homo sapiens, UniProt Q9BY41); test: Inhibition of human HDAC8 by fluorimetry; method in brief: as §1
T3 sequence (Q9BY41 whole entry): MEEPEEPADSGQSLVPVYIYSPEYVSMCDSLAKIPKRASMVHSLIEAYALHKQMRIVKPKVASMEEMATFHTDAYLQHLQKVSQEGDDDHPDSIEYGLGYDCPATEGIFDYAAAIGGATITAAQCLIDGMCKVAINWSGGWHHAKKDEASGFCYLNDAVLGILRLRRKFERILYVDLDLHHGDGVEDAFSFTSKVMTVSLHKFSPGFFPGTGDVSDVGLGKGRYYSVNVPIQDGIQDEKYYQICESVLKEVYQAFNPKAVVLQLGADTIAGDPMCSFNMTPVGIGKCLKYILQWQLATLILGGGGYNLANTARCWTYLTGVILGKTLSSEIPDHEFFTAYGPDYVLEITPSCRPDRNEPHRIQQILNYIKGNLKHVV

Histone deacetylase 9 = Histone deacetylase 9 (Homo sapiens, UniProt Q9UKV0); test: Inhibition of human HDAC9 by fluorimetry; method in brief: as §1
[2] = target: T4, Polyamine deacetylase HDAC10 (Homo sapiens, UniProt Q969S8); test: Inhibition of human HDAC10 by fluorimetry; method in brief: as §1
T4 sequence (Q969S8 whole entry): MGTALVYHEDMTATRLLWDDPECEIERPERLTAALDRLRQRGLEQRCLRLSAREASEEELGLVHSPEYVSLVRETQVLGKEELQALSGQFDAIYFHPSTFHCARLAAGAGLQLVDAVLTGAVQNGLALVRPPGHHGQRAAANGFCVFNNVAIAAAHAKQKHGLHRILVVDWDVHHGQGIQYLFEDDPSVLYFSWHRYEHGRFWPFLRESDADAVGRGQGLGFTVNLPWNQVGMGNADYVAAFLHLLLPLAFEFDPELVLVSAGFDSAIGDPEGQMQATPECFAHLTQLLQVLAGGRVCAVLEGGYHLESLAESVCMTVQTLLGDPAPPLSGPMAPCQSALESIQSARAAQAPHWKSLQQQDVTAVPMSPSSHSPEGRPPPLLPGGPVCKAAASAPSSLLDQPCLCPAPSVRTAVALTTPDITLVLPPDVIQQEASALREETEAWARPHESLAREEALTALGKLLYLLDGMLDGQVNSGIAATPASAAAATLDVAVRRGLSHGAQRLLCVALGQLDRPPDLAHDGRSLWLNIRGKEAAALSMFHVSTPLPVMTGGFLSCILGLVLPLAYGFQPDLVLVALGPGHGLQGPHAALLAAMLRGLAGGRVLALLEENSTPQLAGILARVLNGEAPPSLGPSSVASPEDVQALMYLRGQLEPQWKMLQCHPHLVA

Histone deacetylase 11 = target: T5, Histone deacetylase 11 (Homo sapiens, UniProt Q96DB2); test: Inhibition of human HDAC11 by fluorimetry; method in brief: as §1
T5 sequence (Q96DB2 whole entry): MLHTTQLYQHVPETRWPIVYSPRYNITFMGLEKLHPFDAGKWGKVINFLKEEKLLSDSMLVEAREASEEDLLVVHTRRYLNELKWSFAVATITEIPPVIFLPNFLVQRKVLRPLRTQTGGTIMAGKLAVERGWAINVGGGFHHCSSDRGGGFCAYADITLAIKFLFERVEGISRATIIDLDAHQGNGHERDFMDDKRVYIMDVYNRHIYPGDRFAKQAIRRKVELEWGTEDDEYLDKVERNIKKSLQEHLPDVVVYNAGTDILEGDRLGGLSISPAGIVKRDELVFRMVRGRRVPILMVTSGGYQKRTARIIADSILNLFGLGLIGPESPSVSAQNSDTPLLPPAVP

Chain of Histone deacetylase 2 (Q92769 whole entry): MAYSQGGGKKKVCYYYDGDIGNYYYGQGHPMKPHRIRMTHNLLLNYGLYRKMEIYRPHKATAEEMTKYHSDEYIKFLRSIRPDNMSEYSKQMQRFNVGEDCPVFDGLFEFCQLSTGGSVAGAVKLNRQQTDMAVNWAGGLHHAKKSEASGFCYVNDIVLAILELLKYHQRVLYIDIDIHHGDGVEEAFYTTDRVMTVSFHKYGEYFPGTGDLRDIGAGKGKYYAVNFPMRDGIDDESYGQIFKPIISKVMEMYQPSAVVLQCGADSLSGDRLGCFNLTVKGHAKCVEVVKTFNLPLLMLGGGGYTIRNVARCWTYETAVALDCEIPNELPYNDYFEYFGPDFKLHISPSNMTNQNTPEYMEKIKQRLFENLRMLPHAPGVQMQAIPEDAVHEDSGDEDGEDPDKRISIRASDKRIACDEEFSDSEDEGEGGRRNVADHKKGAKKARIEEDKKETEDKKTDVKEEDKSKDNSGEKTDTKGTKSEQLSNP
Chain of Histone deacetylase 9 (Q9UKV0 whole entry): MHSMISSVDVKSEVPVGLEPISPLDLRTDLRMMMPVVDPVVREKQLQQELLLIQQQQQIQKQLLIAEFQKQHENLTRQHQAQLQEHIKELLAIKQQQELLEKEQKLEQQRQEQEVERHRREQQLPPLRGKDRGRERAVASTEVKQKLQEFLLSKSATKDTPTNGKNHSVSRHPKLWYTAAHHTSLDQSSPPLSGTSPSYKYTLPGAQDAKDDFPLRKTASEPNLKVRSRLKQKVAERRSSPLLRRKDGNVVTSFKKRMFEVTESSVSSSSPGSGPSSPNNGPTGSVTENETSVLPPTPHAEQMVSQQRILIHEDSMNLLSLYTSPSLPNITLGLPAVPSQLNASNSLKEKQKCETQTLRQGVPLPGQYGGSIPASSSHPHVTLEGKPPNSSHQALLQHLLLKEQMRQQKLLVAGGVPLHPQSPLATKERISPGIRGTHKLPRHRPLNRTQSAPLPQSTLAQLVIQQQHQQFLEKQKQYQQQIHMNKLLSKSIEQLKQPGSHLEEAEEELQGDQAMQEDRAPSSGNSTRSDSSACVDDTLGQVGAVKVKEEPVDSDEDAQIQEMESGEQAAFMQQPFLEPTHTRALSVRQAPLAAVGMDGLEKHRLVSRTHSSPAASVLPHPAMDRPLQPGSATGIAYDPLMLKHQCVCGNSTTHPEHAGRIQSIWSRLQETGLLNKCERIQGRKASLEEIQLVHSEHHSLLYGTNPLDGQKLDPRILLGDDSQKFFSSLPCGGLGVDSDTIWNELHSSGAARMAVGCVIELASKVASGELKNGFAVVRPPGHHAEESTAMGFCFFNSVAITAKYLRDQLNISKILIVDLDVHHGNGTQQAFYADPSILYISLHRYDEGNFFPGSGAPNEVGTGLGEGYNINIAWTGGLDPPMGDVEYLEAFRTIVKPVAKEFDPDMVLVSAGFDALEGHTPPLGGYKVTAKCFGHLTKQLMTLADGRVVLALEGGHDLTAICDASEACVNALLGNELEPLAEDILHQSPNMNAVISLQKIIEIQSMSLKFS
Chain of Histone deacetylase 3 (O15379 whole entry): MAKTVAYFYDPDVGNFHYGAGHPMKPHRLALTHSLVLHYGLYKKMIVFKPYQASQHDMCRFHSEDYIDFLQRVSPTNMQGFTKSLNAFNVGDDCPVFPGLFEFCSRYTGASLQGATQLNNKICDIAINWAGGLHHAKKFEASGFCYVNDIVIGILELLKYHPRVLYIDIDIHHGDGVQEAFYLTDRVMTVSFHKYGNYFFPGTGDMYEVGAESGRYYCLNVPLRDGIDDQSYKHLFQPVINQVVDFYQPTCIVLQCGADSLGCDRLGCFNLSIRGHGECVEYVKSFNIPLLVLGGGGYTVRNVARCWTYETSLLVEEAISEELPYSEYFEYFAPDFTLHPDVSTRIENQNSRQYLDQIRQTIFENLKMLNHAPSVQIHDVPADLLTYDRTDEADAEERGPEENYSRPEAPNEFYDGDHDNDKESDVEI
Chain of Histone deacetylase 1 (Q13547 whole entry, the tested form may be a part, canonical isoform): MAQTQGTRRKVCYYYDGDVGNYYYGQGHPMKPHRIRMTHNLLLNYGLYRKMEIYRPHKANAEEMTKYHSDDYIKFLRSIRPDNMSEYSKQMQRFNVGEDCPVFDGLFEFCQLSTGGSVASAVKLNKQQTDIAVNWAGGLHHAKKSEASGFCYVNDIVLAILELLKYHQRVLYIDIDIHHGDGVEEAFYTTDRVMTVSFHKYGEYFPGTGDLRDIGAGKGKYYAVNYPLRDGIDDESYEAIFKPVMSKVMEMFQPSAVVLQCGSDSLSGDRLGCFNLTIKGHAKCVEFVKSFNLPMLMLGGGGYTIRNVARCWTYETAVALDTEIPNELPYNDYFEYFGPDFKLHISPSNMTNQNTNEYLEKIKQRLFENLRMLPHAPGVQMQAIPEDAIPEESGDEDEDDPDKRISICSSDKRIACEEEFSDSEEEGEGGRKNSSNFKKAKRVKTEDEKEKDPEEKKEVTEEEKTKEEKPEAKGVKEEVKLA
Chain of Histone deacetylase 4 (P56524 whole entry): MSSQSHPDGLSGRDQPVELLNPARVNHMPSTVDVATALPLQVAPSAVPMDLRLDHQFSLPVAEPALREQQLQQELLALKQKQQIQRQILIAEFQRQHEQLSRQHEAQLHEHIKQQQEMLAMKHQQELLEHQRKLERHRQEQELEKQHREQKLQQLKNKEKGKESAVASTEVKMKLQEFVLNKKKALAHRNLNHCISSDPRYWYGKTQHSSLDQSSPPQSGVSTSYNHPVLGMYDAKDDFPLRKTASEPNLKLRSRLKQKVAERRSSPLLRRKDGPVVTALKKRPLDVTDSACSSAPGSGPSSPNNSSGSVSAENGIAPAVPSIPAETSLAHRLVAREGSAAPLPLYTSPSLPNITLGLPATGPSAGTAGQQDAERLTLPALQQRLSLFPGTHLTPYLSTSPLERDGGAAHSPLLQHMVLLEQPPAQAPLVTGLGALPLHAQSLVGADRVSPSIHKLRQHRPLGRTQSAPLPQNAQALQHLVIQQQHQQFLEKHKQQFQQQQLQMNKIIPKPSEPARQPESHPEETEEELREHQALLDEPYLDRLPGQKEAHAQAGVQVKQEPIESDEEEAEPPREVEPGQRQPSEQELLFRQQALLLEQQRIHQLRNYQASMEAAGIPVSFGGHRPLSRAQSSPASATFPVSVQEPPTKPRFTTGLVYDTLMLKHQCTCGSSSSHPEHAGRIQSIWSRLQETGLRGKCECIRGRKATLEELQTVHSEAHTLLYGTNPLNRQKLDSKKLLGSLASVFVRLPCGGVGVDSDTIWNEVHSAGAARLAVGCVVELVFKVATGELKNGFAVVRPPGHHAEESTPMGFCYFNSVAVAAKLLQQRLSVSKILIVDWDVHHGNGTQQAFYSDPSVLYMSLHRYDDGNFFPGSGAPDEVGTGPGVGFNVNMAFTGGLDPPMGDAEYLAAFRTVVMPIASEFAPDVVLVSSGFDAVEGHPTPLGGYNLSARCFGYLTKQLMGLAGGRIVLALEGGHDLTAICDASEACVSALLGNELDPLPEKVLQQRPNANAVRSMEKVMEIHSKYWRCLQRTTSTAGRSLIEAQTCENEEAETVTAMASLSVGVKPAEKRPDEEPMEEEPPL
Chain of Histone deacetylase 5 (Q9UQL6 whole entry): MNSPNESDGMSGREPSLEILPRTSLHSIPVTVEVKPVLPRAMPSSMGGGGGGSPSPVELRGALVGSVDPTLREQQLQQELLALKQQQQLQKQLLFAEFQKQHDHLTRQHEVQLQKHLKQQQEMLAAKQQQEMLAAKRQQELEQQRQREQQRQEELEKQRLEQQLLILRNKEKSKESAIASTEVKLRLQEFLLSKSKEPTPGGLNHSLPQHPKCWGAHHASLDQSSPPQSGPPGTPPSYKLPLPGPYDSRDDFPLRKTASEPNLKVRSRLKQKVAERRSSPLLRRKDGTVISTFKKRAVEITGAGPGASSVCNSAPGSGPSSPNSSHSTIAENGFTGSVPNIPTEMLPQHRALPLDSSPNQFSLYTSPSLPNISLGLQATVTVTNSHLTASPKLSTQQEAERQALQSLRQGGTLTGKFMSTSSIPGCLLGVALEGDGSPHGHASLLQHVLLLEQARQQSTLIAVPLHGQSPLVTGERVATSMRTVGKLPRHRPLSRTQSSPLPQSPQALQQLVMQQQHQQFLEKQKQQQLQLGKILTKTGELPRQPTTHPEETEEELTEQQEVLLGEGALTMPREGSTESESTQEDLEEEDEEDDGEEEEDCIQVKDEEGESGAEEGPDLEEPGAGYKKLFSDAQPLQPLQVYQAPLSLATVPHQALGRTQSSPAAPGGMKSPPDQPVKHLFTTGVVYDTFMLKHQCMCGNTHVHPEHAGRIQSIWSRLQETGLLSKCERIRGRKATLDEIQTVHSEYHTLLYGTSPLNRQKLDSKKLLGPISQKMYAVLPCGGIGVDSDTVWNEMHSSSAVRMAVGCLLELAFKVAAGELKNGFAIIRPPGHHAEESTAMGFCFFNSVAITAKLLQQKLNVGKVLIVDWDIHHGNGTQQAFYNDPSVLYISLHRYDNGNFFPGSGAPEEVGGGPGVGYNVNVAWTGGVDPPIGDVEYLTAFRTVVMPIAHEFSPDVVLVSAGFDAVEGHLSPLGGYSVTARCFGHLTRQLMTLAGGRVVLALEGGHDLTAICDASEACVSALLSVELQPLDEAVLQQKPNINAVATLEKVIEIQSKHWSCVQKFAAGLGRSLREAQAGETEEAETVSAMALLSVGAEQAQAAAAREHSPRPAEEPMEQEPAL

pIC50 (Histone deacetylase 1)	pIC50 (Histone deacetylase 2)	pIC50 (Histone deacetylase 3)	pIC50 (Histone deacetylase 4)	pIC50 (Histone deacetylase 5)	pIC50 [1]	pIC50 (Histone deacetylase 7)	pIC50 (Histone deacetylase 8)	pIC50 (Histone deacetylase 9)	pIC50 [2]	pIC50 (Histone deacetylase 11)	SMILES	pIC50 (NCI-H460)	pIC50 (HCT-116)
											Cc1[nH]c2ccccc2c1C(CCCCCC(=O)NO)c1c(C)[nH]c2ccccc12	5.37	5.49
											O=C(CCCCCCC(c1c[nH]c2ccccc12)c1c[nH]c2ccccc12)NO	5.57	5.46
											Cc1ccc2[nH]cc(C(CCCCCC(=O)NO)c3c[nH]c4ccc(C)cc34)c2c1	6.29	6.57
5.32	5.41	6.36	5.32	5.31	5.31	5.38	6.14	5.48	5.33	6.39	O=C(/C=C/c1ccc(C(c2c[nH]c3ccccc23)c2c[nH]c3ccccc23)cc1)NO	5.59	5.59
											CCc1cccc2c(C(CCCCCC(=O)NO)c3c[nH]c4c(CC)cccc34)c[nH]c12	5.32	5.46
											CN(O)C(=O)CCCCCC(c1cn(C)c2ccccc12)c1cn(C)c2ccccc12	< 4.70	< 4.70
6.14	5.70	6.46	5.89	6.23	8.22		6.62	6.19	6.06	6.37	O=C(CCCCCC(c1c[nH]c2ccccc12)c1c[nH]c2ccccc12)NO	5.92	6.22
4.68	5.96	6.59	3.82	4.55			4.13	4.30	4.14	5.24	Nc1ccccc1NC(=O)CCCCCC(c1c[nH]c2ccccc12)c1c[nH]c2ccccc12	< 4.70	4.78
											O=C(CCCCCC(c1cc2ccccc2[nH]1)c1c[nH]c2ccccc12)NO (stereo not given)	6.09	6.08
											CN(O)C(=O)CCCCCC(c1c[nH]c2ccccc12)c1c[nH]c2ccccc12	< 4.70	< 4.70
